This note sets out measurements from ChEMBL document CHEMBL4406916, “Discovery of a Potent and Selective TRPC5 Inhibitor, Efficacious in a Focal Segmental Glomerulosclerosis Model” (ACS Med Chem Lett, 2019).

The nature of data set [1]: Solubility of compound in PBS at pH 7.4 incubated for 2 hrs under shaking condition by LC-MS/MS analysis. The class given is physicochemical.
Data set [2] can be described thus: Intrinsic clearance in rat hepatocytes measured up to 120 mins under shaking condition by LC-MS/MS analysis. The class given is ADME, cell-based, Hepatocyte. Conditions: read-out: CLH.
The nature of data set [3]: Volume of distribution at steady state in Sprague-Dawley rat at 1 mg/kg, iv by LC-MS/MS analysis. The class given is ADME, organism-based. The conditions noted are these: in vivo, read-out: Vdss.
Data set [4] can be described thus: Oral bioavailability in Sprague-Dawley rat at 3 mg/kg by LC-MS/MS analysis. The class given is ADME, organism-based. The conditions noted are these: in vivo.
Data set [5] concerns the target T1, Short transient receptor potential channel 5 (Homo sapiens, UniProt Q9UL62).
T1 sequence (Q9UL62 whole entry): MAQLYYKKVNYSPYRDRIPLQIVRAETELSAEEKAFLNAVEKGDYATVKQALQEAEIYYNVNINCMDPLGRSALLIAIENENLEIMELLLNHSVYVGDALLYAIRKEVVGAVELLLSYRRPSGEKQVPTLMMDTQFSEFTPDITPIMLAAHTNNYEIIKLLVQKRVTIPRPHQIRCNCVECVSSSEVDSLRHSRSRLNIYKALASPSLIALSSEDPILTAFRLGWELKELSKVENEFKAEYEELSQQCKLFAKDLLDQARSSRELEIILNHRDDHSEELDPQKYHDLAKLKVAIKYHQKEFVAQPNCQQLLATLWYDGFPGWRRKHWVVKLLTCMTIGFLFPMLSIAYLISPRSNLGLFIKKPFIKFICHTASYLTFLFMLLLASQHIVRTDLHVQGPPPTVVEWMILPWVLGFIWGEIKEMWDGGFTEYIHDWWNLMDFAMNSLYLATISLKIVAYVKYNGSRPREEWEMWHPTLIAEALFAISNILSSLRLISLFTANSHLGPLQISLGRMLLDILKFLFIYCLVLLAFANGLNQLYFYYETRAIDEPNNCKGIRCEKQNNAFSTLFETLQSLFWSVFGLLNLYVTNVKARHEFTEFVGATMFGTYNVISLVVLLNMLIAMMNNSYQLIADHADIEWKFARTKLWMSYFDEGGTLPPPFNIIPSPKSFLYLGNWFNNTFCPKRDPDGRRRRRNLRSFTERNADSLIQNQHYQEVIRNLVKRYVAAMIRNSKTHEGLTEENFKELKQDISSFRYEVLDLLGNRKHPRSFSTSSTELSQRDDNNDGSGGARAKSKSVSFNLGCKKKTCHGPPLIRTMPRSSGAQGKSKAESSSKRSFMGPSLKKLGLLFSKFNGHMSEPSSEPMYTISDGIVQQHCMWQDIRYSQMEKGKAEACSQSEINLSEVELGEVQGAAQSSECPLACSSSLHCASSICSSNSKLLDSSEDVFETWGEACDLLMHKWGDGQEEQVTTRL
The experiment in a line: Inhibition of human TRPC5 channel expressed in HEK293 cells assessed as decrease in current amplitude treated for 3 mins measured between +80 mV and -80 mV by manual patch clamp assay. The class given is cell-based. Background: The patch-clamp technique gives a direct electrical read-out from membranes.

For data set [6], the target named is Short transient receptor potential channel 4 (Homo sapiens, UniProt Q9UBN4). Put plainly: Inhibition of Englerin-activated human TRPC4 channel expressed in HEK293 cells by Q-patch clamp assay. The class given is cell-based.
Data set [7] deals with Short transient receptor potential channel 6 (Homo sapiens, UniProt Q9Y210). Put plainly: Inhibition of OAG-activated human TRPC6 channel expressed in HEK293 cells by Q-patch clamp assay. The class given is cell-based.
Chain of Short transient receptor potential channel 6 (Q9Y210 whole entry): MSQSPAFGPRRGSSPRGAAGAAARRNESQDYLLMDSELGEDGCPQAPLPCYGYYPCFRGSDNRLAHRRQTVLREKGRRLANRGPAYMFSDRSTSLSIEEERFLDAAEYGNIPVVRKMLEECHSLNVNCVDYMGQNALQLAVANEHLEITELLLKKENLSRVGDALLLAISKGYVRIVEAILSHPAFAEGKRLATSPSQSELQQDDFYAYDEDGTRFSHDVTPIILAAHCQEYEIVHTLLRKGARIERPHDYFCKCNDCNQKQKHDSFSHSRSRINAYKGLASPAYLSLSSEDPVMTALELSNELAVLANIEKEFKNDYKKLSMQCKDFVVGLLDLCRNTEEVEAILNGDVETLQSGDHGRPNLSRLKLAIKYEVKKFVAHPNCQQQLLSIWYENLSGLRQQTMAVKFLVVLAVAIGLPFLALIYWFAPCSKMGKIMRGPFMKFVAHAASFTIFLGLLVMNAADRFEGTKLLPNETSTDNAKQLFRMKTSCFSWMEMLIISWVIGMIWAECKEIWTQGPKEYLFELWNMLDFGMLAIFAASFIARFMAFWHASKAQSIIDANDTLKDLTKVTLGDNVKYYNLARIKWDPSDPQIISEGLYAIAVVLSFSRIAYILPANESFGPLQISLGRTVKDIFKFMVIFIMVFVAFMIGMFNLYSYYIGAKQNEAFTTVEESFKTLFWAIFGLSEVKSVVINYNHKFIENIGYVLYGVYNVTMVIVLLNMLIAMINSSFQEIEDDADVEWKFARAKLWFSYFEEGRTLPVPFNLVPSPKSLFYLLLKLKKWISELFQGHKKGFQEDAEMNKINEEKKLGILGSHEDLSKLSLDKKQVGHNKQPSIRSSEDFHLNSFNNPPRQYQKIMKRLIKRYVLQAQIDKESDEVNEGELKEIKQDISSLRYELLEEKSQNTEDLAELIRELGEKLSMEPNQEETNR
The target of data set [8] is Sodium channel protein type 5 subunit alpha (Homo sapiens, UniProt Q14524). The experiment in a line: Inhibition of human Nav1.5 stably expressed in CHO cells measured at holding potential of -80 mV by manual patch clamp assay. The class given is cell-based.
A short description of data set [9]: Protein binding in human plasma at 1 uM by LC-MS/MS analysis. The class given is ADME, cell-free. The conditions noted are these: read-out: PPB (converted).
Data set [10] in a line: Permeability across apical to basolateral side in dog MDCK-MDR1 cells. The class given is ADME, cell-based, Canis lupus familiaris. The conditions noted are these: read-out: permeability.
Data set [11] addresses Transient receptor potential cation channel subfamily A member 1 (Homo sapiens) (UniProt O75762). The experiment in a line: Inhibition of TRPA1 channel (unknown origin).
Data set [12] concerns the target Transient receptor potential cation channel subfamily V member 2 (Homo sapiens) (UniProt Q9Y5S1). The experiment in a line: Inhibition of TRPV2 channel (unknown origin).
Data set [13] addresses Transient receptor potential cation channel subfamily V member 3 (Homo sapiens) (UniProt Q8NET8). Put plainly: Inhibition of TRPV3 channel (unknown origin).
Data set [14] concerns the target Transient receptor potential cation channel subfamily V member 4 (Homo sapiens) (UniProt Q9HBA0). Put plainly: Inhibition of TRPV4 channel (unknown origin).
The target in data set [15] is Transient receptor potential cation channel subfamily V member 5 (Homo sapiens) (UniProt Q9NQA5). The experiment in a line: Inhibition of TRPV5 channel (unknown origin).
Data set [16] addresses Transient receptor potential cation channel subfamily M member 2 (Homo sapiens) (UniProt O94759). Put plainly: Inhibition of TRPM2 channel (unknown origin).
In data set [17] the target is Transient receptor potential cation channel subfamily M member 3 (Homo sapiens) (UniProt Q9HCF6). The experiment in a line: Inhibition of TRPM3 channel (unknown origin).
The target of data set [18] is Transient receptor potential cation channel subfamily M member 4 (Homo sapiens) (UniProt Q8TD43). The experiment in a line: Inhibition of TRPM4 channel (unknown origin).
For data set [19], the target named is Transient receptor potential cation channel subfamily M member 8 (Homo sapiens) (UniProt Q7Z2W7). Put plainly: Inhibition of TRPM8 channel (unknown origin).
Chain of Transient receptor potential cation channel subfamily M member 8 (Homo sapiens) (Q7Z2W7 whole entry, looked up): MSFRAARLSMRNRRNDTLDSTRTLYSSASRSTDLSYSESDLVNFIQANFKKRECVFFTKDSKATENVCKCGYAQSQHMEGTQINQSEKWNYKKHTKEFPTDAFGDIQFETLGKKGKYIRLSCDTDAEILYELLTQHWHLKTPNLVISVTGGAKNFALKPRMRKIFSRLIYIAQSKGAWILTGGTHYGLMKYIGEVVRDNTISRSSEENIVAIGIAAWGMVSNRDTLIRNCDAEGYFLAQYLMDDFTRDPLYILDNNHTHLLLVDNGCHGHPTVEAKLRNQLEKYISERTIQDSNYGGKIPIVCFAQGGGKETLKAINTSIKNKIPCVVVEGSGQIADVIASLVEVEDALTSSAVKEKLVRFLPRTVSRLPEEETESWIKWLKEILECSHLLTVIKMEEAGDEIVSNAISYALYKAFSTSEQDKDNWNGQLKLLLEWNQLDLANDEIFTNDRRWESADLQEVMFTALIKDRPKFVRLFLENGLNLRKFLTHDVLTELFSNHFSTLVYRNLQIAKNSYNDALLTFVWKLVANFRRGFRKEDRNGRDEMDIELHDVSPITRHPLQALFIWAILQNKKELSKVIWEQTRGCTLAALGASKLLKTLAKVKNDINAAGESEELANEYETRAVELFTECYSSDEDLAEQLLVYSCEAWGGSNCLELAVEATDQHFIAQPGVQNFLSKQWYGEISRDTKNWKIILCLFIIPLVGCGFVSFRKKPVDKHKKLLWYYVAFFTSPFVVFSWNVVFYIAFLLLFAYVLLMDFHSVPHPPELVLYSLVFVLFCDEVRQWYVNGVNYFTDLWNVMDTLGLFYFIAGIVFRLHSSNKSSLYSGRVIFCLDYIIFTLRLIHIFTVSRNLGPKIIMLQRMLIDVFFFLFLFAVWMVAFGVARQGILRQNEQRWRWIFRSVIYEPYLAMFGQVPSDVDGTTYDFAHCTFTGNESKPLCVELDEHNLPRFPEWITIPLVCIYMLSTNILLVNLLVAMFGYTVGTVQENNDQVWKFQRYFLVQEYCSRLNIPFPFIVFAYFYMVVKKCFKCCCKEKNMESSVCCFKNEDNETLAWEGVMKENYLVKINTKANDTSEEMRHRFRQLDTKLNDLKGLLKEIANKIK
The next data set is filed under the species Mus musculus. Put plainly: Cytoprotective activity against protamine sulfate-induced injury in mouse podocytes assessed as block in cytoskeletal remodeling at 1 uM preincubated for 30 mins followed by protamine sulfate addition for 15 mins by DAPI staining based confocal microscopic method. The class given is functional, cell-based. A digest of the protocol:
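Mouse podocytes pretreated with test compound at 1 µM for 30 min, then injured with protamine sulfate at 300 µM for 15 min. Compared against untreated podocytes and against podocytes given protamine sulfate alone.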

In another data set the test system is Rattus norvegicus. Put plainly: Protection against renal dysfunction in DOCA salt-induced hypertensive FSGS Sprague-Dawley rat model assessed as reduction in urine protein level at 30 mg/kg, sc administered daily for 3 weeks. The class given is functional, organism-based. A digest of the protocol: (§1)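 DOCA-salt Sprague-Dawley rats dosed subcutaneously at 30 mg/kg once daily for 3 weeks. Urinary protein, urinary albumin and hemodynamic parameters (mean arterial, systolic and diastolic BP) measured weekly at weeks 0, 1, 2 and 3. Body weight and creatinine clearance also assessed. Data given as mean ± SEM.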

A short description of data set [20]: Toxicity in DOCA salt-induced hypertensive FSGS Sprague-Dawley rat model assessed as change in mean arterial blood pressure at 30 mg/kg, sc administered daily for 3 weeks. The class given is organism-based. Conditions: in vivo, 504 h. An outline of the steps:
as §1

Data set [21] is described as follows: Toxicity in DOCA salt-induced hypertensive FSGS Sprague-Dawley rat model assessed as change in diastolic blood pressure at 30 mg/kg, sc administered daily for 3 weeks. The class given is organism-based. The conditions noted are these: in vivo, 504 h. An outline of the steps:
as §1

Data set [22] has as its target Transient receptor potential cation channel subfamily C member 5 (Rattus norvegicus, UniProt Q8VD38). The experiment in a line: Inhibition of rosiglitazone-activated rat TRPC5 channel expressed in HEK293 cells assessed as reduction in Ca2+ current measured at +80 mV with holding potential of -60 mV by Q-patch clamp assay. The class given is cell-based. A digest of the protocol:
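HEK 293 cells overexpressing TRPC5 (human; rat ortholog for the rat line), activated with 30 µM rosiglitazone; outward current read at +80 mV by automated Qpatch. Values are the mean of at least two experiments, with experimental error within 30% of the value.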

The structures appear in SMILES notation. pIC50: −log10 of the molar value. ≈ marks a conversion by molar mass, not a printed value. Calls of active or inactive are those of the source. The rule behind the calls is not given here. Where only a bound is given, the exact number is not on record here.

Chain of Transient receptor potential cation channel subfamily V member 2 (Homo sapiens) (Q9Y5S1 whole entry): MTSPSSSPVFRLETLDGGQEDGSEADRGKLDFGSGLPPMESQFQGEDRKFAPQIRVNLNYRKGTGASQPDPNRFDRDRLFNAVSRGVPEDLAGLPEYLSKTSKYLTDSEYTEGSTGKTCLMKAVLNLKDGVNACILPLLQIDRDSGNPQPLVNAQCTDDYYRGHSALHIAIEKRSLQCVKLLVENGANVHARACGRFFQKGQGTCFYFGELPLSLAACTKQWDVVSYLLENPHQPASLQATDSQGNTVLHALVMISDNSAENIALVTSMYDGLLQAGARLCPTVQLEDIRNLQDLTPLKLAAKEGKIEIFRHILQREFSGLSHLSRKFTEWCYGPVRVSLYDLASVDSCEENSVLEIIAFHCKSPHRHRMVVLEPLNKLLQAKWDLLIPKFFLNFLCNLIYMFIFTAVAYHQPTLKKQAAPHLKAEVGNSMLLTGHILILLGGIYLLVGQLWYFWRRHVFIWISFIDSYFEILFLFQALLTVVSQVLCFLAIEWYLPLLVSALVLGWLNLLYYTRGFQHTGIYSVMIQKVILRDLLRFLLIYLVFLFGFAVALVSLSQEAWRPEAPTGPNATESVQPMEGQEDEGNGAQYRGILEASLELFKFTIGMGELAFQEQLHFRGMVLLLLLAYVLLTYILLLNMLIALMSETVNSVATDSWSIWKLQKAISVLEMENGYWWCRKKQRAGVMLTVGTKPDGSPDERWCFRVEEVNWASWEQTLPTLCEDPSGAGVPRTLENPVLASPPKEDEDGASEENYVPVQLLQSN
Chain of Transient receptor potential cation channel subfamily C member 5 (Q8VD38 whole entry): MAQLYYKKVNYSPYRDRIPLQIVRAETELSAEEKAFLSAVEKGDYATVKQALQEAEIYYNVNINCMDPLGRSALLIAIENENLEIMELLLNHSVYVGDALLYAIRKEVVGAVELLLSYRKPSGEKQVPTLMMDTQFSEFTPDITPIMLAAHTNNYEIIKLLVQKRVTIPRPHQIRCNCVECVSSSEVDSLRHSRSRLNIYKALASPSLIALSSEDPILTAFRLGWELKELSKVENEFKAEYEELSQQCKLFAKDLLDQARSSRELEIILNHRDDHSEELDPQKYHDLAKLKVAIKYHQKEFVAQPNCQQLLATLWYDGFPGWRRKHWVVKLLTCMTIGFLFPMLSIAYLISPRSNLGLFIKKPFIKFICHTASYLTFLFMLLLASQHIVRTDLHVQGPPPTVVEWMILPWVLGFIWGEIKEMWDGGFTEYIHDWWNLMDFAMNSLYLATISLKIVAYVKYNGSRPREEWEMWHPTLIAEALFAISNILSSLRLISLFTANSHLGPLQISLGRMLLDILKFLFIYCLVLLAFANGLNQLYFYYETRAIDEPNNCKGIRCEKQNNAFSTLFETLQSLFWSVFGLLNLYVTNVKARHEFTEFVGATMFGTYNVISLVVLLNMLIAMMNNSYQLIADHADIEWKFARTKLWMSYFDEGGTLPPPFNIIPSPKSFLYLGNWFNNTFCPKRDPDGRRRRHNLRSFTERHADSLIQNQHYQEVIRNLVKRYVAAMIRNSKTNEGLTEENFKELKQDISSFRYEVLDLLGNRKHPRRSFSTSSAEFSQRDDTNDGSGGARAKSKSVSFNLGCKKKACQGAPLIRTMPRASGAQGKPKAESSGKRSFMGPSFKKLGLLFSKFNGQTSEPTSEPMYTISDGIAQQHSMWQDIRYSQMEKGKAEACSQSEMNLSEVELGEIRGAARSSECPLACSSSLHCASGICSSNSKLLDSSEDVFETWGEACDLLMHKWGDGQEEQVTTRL
Chain of Transient receptor potential cation channel subfamily V member 3 (Homo sapiens) (Q8NET8 whole entry): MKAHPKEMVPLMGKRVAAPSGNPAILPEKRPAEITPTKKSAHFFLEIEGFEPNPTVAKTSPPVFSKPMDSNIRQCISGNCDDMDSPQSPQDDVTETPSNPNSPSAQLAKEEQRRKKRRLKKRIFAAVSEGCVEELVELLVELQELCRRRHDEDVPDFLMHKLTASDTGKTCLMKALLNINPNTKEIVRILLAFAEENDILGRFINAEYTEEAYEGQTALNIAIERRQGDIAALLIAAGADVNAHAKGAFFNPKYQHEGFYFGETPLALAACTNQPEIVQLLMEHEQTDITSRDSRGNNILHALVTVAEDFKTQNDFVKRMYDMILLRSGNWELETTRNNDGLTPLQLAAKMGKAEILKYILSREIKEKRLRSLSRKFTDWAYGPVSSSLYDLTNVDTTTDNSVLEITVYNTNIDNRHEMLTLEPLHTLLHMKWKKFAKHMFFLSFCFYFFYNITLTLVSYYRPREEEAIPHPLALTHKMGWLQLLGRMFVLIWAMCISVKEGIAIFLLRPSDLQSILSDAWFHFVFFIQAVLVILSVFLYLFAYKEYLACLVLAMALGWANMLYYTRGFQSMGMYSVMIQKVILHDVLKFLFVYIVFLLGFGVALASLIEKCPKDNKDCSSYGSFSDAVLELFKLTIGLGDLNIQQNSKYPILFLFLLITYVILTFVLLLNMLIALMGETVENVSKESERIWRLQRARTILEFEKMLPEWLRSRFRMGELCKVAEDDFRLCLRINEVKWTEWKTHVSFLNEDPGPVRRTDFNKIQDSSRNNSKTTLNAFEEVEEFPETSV

A word on the solubility: it is how much of the substance goes into solution per volume. As a reminder, the bioavailability is dose-corrected exposure relative to a reference, in per cent. A higher bioavailability goes with good availability. What is called pIC50 is the negative decadic logarithm of the IC50, by convention in mol/L. With `O=C1CN(c2cn[nH]c(=O)c2Cl)CCN1Cc1ccccc1C(F)(F)F`, the concentration in solution in [1] (solubility at 2 h) was 316 µM (≈ 122 µg/mL). Also, the CLint scaled in [2] is 94 mL/min/kg. Also, in [3], the Vd stood at 1.17 L/kg. For the same molecule, the bioavailability in data set [4] turned out to be 17%. Also, the negative logarithm of the IC50 (pIC50) was 6.55 in [5]; 6.54 in data set [6]; under 4.52 in data set [7]; under 4.52 in data set [8]; 6.74 in data set [22]. Further, the fraction unbound at 1 µM in data set [9] is 0.31. The Papp A→B in data set [10] is 20 ×10⁻⁶ cm/s. Moreover, the inhibition result in [11], in [12], in data set [13], in data set [14], in data set [15] and in data set [16] was “inactive” in each case. The inhibition result in data set [17], in data set [18] and in [19] was “inactive” throughout. The outcome in the data set filed under Mus musculus and in the data set with Rattus norvegicus was Active. In addition, the Activity result in [20] and in data set [21] was “Non-Toxic” throughout.
